# The source made the active and inactive calls. The calls are words filed in the database; no cut-off is given here.
# Experiments:
# MCF7 [1] = test: Antiproliferative activity against human MCF7 cells incubated for 48 hrs by sulforhodamine B assay; assay type: functional, cell-based; conditions: MCF7, 48 h
# In short: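 MCF-7 cells (1 × 10⁵ cells/mL) attached 24 h in MEM with 10% FBS, 37 °C, 5% CO2. Exposed to serial dilutions, DMSO final <0.1%, for 48 h. TCA (50%) fixation, sulforhodamine B staining, IC50 determined. Three independent sets.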
# HeLa = test: Antiproliferative activity against human HeLa cells incubated for 24 hrs by sulforhodamine B assay; assay type: functional, cell-based
# In short: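 HeLa cells (1 × 10⁵ cells/mL) attached 24 h in MEM with 10% FBS, 37 °C, 5% CO2. Then treated with serial dilutions, DMSO final <0.1%, for 24 h. Fixed with 50% TCA, sulforhodamine B read-out, IC50 derived. Three independent experiments.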
# Ovis aries [2] = organism: Ovis aries; test: Inhibition of goat brain tubulin assembly at 20 uM incubated for 10 mins by spectrophotometry
# In short: (§1)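 Goat brain tubulin (12 μM; glutamate-purified, >97% pure) held 10 min on ice with compound in 25 mM PIPES, 1 mM EGTA, 3 mM MgCl2, 1 M glutamate. Then 1 mM GTP added. Assembly followed at 350 nm, 37 °C, for 20 min. Three independent experiments.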
# [3] = Inhibition of goat brain tubulin assembly incubated for 10 mins by spectrophotometry; parameters: species or system Ovis aries; in short: as §1
# [4] = Binding affinity to goat brain tubulin assessed as reduction in binding of 5-(Quinolin-3-yl)-4-(3,4,5-trimethoxyphenyl)-1H-imidazol-2-amine to tubulin incubated for 15 mins by fluorescence based assay; parameters: species or system Ovis aries
# In short: (§2)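 Goat brain tubulin (3 μM) was preincubated with competitor (1–20 μM) in 25 mM PIPES, pH 6.8, for 15 min at 25 °C. The 2-aminoimidazole probe (6 μM) was then added for 15 min at 25 °C. Emission was recorded at 420–520 nm with excitation at 350 nm. Ki was calculated as EC50/(1 + L/Kd). Three sets were run.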
# MCF7 [5] = test: Induction of cell cycle arrest in human MCF7 cells assessed as accumulation at S phase at 5 nM incubated for 24 hrs by propidium iodide staining based flow cytometry (reference value: 35%); assay type: functional
# Ovis aries [6] = organism: Ovis aries; test: Binding affinity to goat brain tubulin incubated for 15 mins in presence of CA-4 by fluorescence based assay
# In short: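 Tubulin (3 μM) preincubated with CA-4 (1–20 μM) in 25 mM PIPES, pH 6.8, 15 min at 25 °C. Then 6 μM compound added for another 15 min at 25 °C. Spectra 420–520 nm taken with excitation 350 nm. Ki from Ki = EC50/(1 + L/Kd). Three sets.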
# MCF7 [7] = test: Induction of cell cycle arrest in human MCF7 cells assessed as accumulation at G1 phase at 5 nM incubated for 24 hrs by propidium iodide staining based flow cytometry (reference value: 49%); assay type: functional
# Ovis aries [8] = organism: Ovis aries; test: Binding affinity to goat brain tubulin at 10 uM pre-incubated for 30 mins before 50 uM podophyllotoxin exposure for 30 mins by fluorescence based assay
# In short: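 Displacement assay: tubulin was first incubated with the 2-aminoimidazole ligand for 30 min. It was then incubated without or with 50 μM podophyllotoxin or 50 μM CA-4 for a further 30 min. The read-out was the drop in fluorescence of the tubulin–ligand complex.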
# EMT6 = test: Antiproliferative activity against drug resistant mouse EMT6/AR1 cells incubated for 24 hrs by sulforhodamine B assay; assay type: functional, cell-based; conditions: EMT6, 24 h
# In short: (§3)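 Cells grown in DMEM with 2.2 g/L sodium bicarbonate, 10% FBS and antibiotic–antimycotic at 37 °C under 5% CO2. Compounds were dissolved in DMSO and diluted in medium (final DMSO <0.1%). Cells were exposed to a concentration series for 24 h, fixed with 50% TCA and stained with sulforhodamine B. IC50 was derived from three independent experiments.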
# Ovis aries [9] = organism: Ovis aries; test: Binding affinity to goat brain tubulin at 6 uM incubated for 10 mins after 10 mins incubation with 10 and 30 uM vinblastine by fluorescence based assay
# Tubulin (Homo sapiens) [10] = target: T1, Tubulin (Homo sapiens) (UniProt P68371+Q9H4B7+P0DPH7+P68366+Q13509+Q71U36+P04350+Q3ZCM7+P07437+P68363+Q9BQE3+Q6PEY2+Q13885+Q9BVA1+Q9BUF5); test: Induction of interphase microtubule network depolymerization in human MCF7 cells at 10 nM incubated for 24 hrs by immunostaining method; assay type: cell-based
# MCF7 [11] = test: Induction of cell cycle arrest in human MCF7 cells assessed as accumulation at S phase at 10 nM incubated for 24 hrs by propidium iodide staining based flow cytometry (reference value: 35%); assay type: functional
# Ovis aries [12] = organism: Ovis aries; test: Binding affinity to goat brain tubulin at 10 uM pre-incubated for 30 mins before 50 uM CA-4 exposure for 30 mins by fluorescence based assay
# In short: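 Tubulin first incubated 30 min with test compound, then 30 min without or with 50 μM CA-4 or 50 μM podophyllotoxin. Read-out is fluorescence of the tubulin–compound complex.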
# MCF7 [13] = test: Induction of cell cycle arrest in human MCF7 cells assessed as accumulation at G2/M phase at 5 nM incubated for 24 hrs by propidium iodide staining based flow cytometry (reference value: 16%); assay type: functional
# MCF7 [14] = test: Induction of mitotic spindle disturbance in human MCF7 cells assessed as monopolar spindle formation at 5 and 10 nM incubated for 24 hrs by immunostaining; assay type: functional, cell-based
# Huh-7 = test: Antiproliferative activity against human HuH7 cells incubated for 24 hrs by sulforhodamine B assay; assay type: functional, cell-based; conditions: Huh-7, 24 h; in short: as §3
# Ovis aries [15] = organism: Ovis aries; test: Binding affinity to goat brain tubulin at 6 uM […] with 10 and 30 uM paclitaxel by fluorescence based assay
# MCF7 [16] = test: Induction of mitosis block in human MCF7 cells assessed as phospho-histone H3 (Ser10) staining positive cells level at 5 nM incubated for 24 hrs by immunostaining (reference value: 8 +/- 1%); assay type: functional
# MDA-MB-231 [17] = test: Inhibition of cell migration of human MDA-MB-231 cells at 50 nM by wound closure assay; assay type: functional
# In short: (§4)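 MDA-MB-231 cells grown to 90% confluency in 35 mm dishes and scratched with a microtip. Incubated without or with compound. Wound closure imaged at 0, 4 and 18 h and expressed as percent closure.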
# Ovis aries [18] = organism: Ovis aries; test: Binding affinity to goat brain tubulin incubated for 15 mins in presence of podophyllotoxin by fluorescence based assay; in short: as §2
# MCF7 [19] = test: Induction of mitosis block in human MCF7 cells assessed as phospho-histone H3 (Ser10) staining positive cells level at 10 nM incubated for 24 hrs by immunostaining (reference value: 8 +/- 1%); assay type: functional
# Tubulin (Homo sapiens) [20] = target: T1, Tubulin (Homo sapiens); test: Induction of interphase microtubule network depolymerization in human MCF7 cells at 5 nM incubated for 24 hrs by immunostaining method; assay type: cell-based
# MDA-MB-231 [21] = test: Antiproliferative activity against human MDA-MB-231 cells incubated for 24 hrs by sulforhodamine B assay; assay type: functional, cell-based; conditions: MDA-MB-231, 24 h; in short: as §3
# MCF7 [22] = test: Induction of mitosis block in human MCF7 cells at 5 and 10 uM incubated for 24 hrs by immunostaining; assay type: functional, cell-based
# MCF7 [23] = test: Induction of cell cycle arrest in human MCF7 cells assessed as accumulation at G1 phase at 10 nM incubated for 24 hrs by propidium iodide staining based flow cytometry (reference value: 49%); assay type: functional
# [24] = (§5) Binding affinity to goat brain tubulin incubated for 10 mins by tryptophan fluorescence quenching based assay; parameters: species or system Ovis aries
# In short: (§6)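 Goat brain tubulin (2 μM), purified with 1 M glutamate, incubated 10 min at 25 °C with compound (1–20 μM) in 25 mM PIPES, pH 6.8. Tryptophan fluorescence read with excitation 295 nm. Kd obtained by fitting ΔF = ΔFmax·L/(Kd + L). Four independent sets.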
# Ovis aries [25] = organism: Ovis aries; test: as §5; in short: as §6
# Ovis aries [26] = organism: Ovis aries; test: Binding affinity to goat brain tubulin at 5 and 10 uM incubated for 10 mins by fluorescence based assay
# In short: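 Goat brain tubulin (2 μM) incubated 10 min at 25 °C with compound (5 and 10 μM) in 25 mM PIPES, pH 6.8. Ligand fluorescence spectra recorded at 420–520 nm, excitation 350 nm. Done three times.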
# MCF7 [27] = test: Induction of cell cycle arrest in human MCF7 cells assessed as accumulation at G2/M phase at 10 nM incubated for 24 hrs by propidium iodide staining based flow cytometry (reference value: 16%); assay type: functional
# MCF7 [28] = test: Induction of cell cycle arrest in human MCF7 cells assessed as accumulation at S phase at 50 nM incubated for 24 hrs by propidium iodide staining based flow cytometry (reference value: 35%); assay type: functional
# MDA-MB-231 [29] = test: Inhibition of cell migration of human MDA-MB-231 cells at 150 nM by wound closure assay; assay type: functional; in short: as §4
# MCF7 [30] = test: Induction of cell cycle arrest in human MCF7 cells assessed as accumulation at G2/M phase at 50 nM incubated for 24 hrs by propidium iodide staining based flow cytometry (reference value: 16%); assay type: functional
# MCF7 [31] = test: Induction of cell cycle arrest in human MCF7 cells assessed as accumulation at G1 phase at 50 nM incubated for 24 hrs by propidium iodide staining based flow cytometry (reference value: 49%); assay type: functional
compound,measurement,setting,value
COc1cc(-c2nc(N)[nH]c2-c2ccc(F)cc2)cc(OC)c1OC,IC50,MCF7 [1],3 µM
same,IC50,HeLa,3.4 µM
COc1cc(-c2nc(N)[nH]c2-c2ccc3[nH]ccc3c2)cc(OC)c1OC,IC50,MCF7 [1],8 µM
same,IC50,HeLa,3 µM
COc1cc(-c2nc(N)[nH]c2-c2ccc(N)nc2)cc(OC)c1OC,IC50,MCF7 [1],21 µM
same,IC50,HeLa,18 µM
Nc1nc(-c2ccccc2)c(-c2ccccc2)[nH]1,inhibition,Ovis aries [2],inactive
same,IC50,MCF7 [1],0.187 µM
same,IC50,HeLa,0.197 µM
COc1ccc(-c2[nH]c(N)nc2-c2cc(OC)c(OC)c(OC)c2)cc1,IC50,[3],13 µM
same,IC50,MCF7 [1],0.174 µM
same,IC50,HeLa,0.166 µM
COc1cc(-c2nc(N)[nH]c2-c2cccc(N)c2)cc(OC)c1OC,IC50,MCF7 [1],6 µM
same,IC50,HeLa,8 µM
COc1cc(-c2nc(N)[nH]c2-c2cccnc2)cc(OC)c1OC,IC50,MCF7 [1],13 µM
same,IC50,HeLa,4 µM
COc1cc([C@@H]2c3cc4c(cc3[C@H](O)[C@H]3COC(=O)[C@H]23)OCO4)cc(OC)c1OC [PODOFILOX],Kd,[4],300 nM
COc1cc(-c2nc(N)[nH]c2-c2ccc(Cl)cc2)cc(OC)c1OC,IC50,MCF7 [1],8 µM
same,IC50,HeLa,3 µM
COc1cc(-c2nc(N)[nH]c2-c2cnc3ccccc3c2)cc(OC)c1OC,IC50,[3],1.6 µM
same,inhibition,[3]; Ovis aries,Dose-dependent effect
same,Activity,MCF7 [5],25%
same,Activity,Ovis aries [6],inactive
same,Activity,MCF7 [7],34%
same,IC50,MCF7 [1],0.003 µM
same,Activity,Ovis aries [8],inactive
same,IC50,EMT6,350 nM
same,Activity,Ovis aries [9],Active
same,IC50,HeLa,0.01 µM
same,Activity,Tubulin (Homo sapiens) [10],Active
same,Activity,MCF7 [11],10%
same,Activity,Ovis aries [12],inactive
same,Activity,MCF7 [13],40%
same,Activity,MCF7 [14],Active
same,IC50,Huh-7,335 nM
same,Activity,Ovis aries [15],Active
same,Activity,MCF7 [16],15%
same,inhibition at 0.05 µM,MDA-MB-231 [17],56%
same,Activity,Ovis aries [18],inactive
same,Activity,MCF7 [19],26%
same,Activity,Tubulin (Homo sapiens) [20],Active
same,IC50,MDA-MB-231 [21],96 nM
same,Activity,MCF7 [22],Active
same,Activity,MCF7 [23],16%
same,Kd,[24],1900 nM
same,Activity,Ovis aries [25],Dose-dependent effect
same,Activity,Ovis aries [26],Active
same,Activity,MCF7 [27],74%
COc1ccc(-c2[nH]c(N)nc2-c2cc(OC)c(OC)c(OC)c2)cc1OC,IC50,[3],11 µM
same,IC50,MCF7 [1],0.071 µM
same,IC50,HeLa,0.068 µM
COc1cc(-c2nc(N)[nH]c2-c2cc(OC)c(OC)c(OC)c2)cc(OC)c1OC,IC50,MCF7 [1],12 µM
same,IC50,HeLa,8 µM
COc1cc(-c2nc(N)[nH]c2-c2cccc(O)c2)cc(OC)c1OC,IC50,MCF7 [1],53 µM
same,IC50,HeLa,18 µM
COc1cc(-c2nc(N)[nH]c2-c2ccccc2)cc(OC)c1OC,IC50,MCF7 [1],27 µM
same,IC50,HeLa,34 µM
COc1cccc(-c2[nH]c(N)nc2-c2cc(OC)c(OC)c(OC)c2)c1,IC50,MCF7 [1],18 µM
same,IC50,HeLa,14 µM
COc1ccc(-c2[nH]c(N)nc2-c2cc(OC)c(OC)c(OC)c2)cc1O,IC50,MCF7 [1],0.22 µM
same,IC50,HeLa,0.39 µM
COc1ccc(/C=C\c2cc(OC)c(OC)c(OC)c2)cc1O [COMBRETASTATIN A4],IC50,[3],1.7 µM
same,Activity,MCF7 [5],23%
same,Activity,MCF7 [7],51%
same,Kd,[4],680 nM
same,IC50,MCF7 [1],0.018 µM
same,IC50,EMT6,495 nM
same,IC50,HeLa,0.025 µM
same,Activity,MCF7 [11],16%
same,Activity,MCF7 [28],23%
same,Activity,MCF7 [13],26%
same,IC50,Huh-7,430 nM
same,inhibition at 0.15 µM,MDA-MB-231 [29],52%
same,inhibition at 0.05 µM,MDA-MB-231 [17],8%
same,IC50,MDA-MB-231 [21],331 nM
same,Activity,MCF7 [30],63%
same,Activity,MCF7 [23],41%
same,Activity,MCF7 [31],14%
same,Activity,MCF7 [27],43%
